Test results from ChEMBL document CHEMBL4152269, “New N-phenylpyrrolamide DNA gyrase B inhibitors: Optimization of efficacy and antibacterial activity” (Eur J Med Chem, 2018).
Converted amounts (≈) assume the structure as drawn.

Legend:
Escherichia coli [1] = experiment: Growth inhibition of Escherichia coli ATCC 25922 at 50 uM after 24 hrs by broth microdilution method relative to control; format: functional; settings: ATCC 25922, 24 h, read-out: GI
Escherichia coli [2] = experiment: Growth inhibition of lpxC deficient Escherichia coli JD17464 at 50 uM after 24 hrs by broth microdilution method relative to control; format: functional; settings: JD17464, 24 h, read-out: GI
Escherichia coli [3] = experiment: Inhibition of Escherichia coli C-terminal His6-tagged topoisomerase-4 expressed in Escherichia coli BL21(DE3) assessed as residual activity at 1 uM preincubated for 10 mins followed by ATP addition measured after 30 mins by purine nucleoside phosphorylase enzyme coupled spectrophotometric method relative to control
Enterococcus faecalis [4] = experiment: Antibacterial activity against Enterococcus faecalis ATCC 29212 after 18 hrs by broth microdilution method; format: functional; settings: ATCC 29212, 18 h
Pseudomonas aeruginosa = experiment: Growth inhibition of Pseudomonas aeruginosa ATCC 27853 at 50 uM after 24 hrs by broth microdilution method relative to control; format: functional; settings: ATCC 27853, 24 h, read-out: GI
Escherichia coli [5] = experiment: Growth inhibition of tolC deficient Escherichia coli JW5503 at 50 uM after 24 hrs by broth microdilution method relative to control; format: functional; settings: JW5503, 24 h, read-out: GI
Staphylococcus aureus [6] = experiment: Growth inhibition of Staphylococcus aureus ATCC 25923 at 50 uM after 24 hrs by broth microdilution method relative to control; format: functional; settings: ATCC 25923, 24 h, read-out: GI
Escherichia coli [7] = experiment: Antibacterial activity against tolC deficient Escherichia coli JW5503 after 18 hrs by broth microdilution method; format: functional; settings: JW5503, 18 h
DNA gyrase subunit B [8] = target: DNA gyrase subunit B (Staphylococcus aureus, UniProt P0A0K8); experiment: Inhibition of Staphylococcus aureus DNA gyrase B preincubated for 10 mins followed by ATP addition measured after 30 mins by purine nucleoside phosphorylase enzyme coupled spectrophotometric method
DNA gyrase subunit B [9] = target: DNA gyrase subunit B (Escherichia coli, UniProt P0AES6); experiment: Inhibition of Escherichia coli DNA gyrase by supercoiling assay
[10] = Inhibition of Staphylococcus aureus topoisomerase-4 assessed as residual activity preincubated for 10 mins followed by ATP addition measured after 30 mins by purine nucleoside phosphorylase enzyme coupled spectrophotometric method
Enterococcus faecalis [11] = experiment: Growth inhibition of Enterococcus faecalis ATCC 29212 at 50 uM after 24 hrs by broth microdilution method relative to control; format: functional; settings: ATCC 29212, 24 h, read-out: GI
Staphylococcus aureus [12] = experiment: Antibacterial activity against Staphylococcus aureus ATCC 25923 after 18 hrs by broth microdilution method; format: functional; settings: ATCC 25923, 18 h
Staphylococcus aureus [13] = experiment: Inhibition of Staphylococcus aureus topoisomerase-4 assessed as residual activity at 1 uM preincubated for 10 mins followed by ATP addition measured after 30 mins by purine nucleoside phosphorylase enzyme coupled spectrophotometric method relative to control
[14] = target: DNA gyrase subunit B (Staphylococcus aureus) (UniProt P0A0K8); experiment: Inhibition of Staphylococcus aureus DNA gyrase B assessed as residual activity at 1 uM preincubated for 10 mins followed by ATP addition measured after 30 mins by purine nucleoside phosphorylase enzyme coupled spectrophotometric method relative to control
HUVEC = experiment: Cytotoxicity against HUVEC assessed as reduction in cell proliferation after 72 hrs by MTS assay; format: cell-based; settings: Homo sapiens
In short: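 MTS assay in HUVEC grown in Eagle's MEM with 2 mM L-glutamine, penicillin/streptomycin and 10% FBS, at 37 °C under 5% CO2. Cells seeded at 2000 per well, attached for 24 h, then exposed to six compound concentrations (0.5% DMSO final) for 72 h. Reagent added for 3 h before reading A490. IC50 derived against DMSO-treated cells; triplicate wells, two repeats.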

Staphylococcus aureus [15] = experiment: Antibacterial activity against Staphylococcus aureus; format: functional
[16] = Inhibition of Escherichia coli topoisomerase-4

Sequence of DNA gyrase subunit B (Staphylococcus aureus) (P0A0K8 2-644 limits assumed): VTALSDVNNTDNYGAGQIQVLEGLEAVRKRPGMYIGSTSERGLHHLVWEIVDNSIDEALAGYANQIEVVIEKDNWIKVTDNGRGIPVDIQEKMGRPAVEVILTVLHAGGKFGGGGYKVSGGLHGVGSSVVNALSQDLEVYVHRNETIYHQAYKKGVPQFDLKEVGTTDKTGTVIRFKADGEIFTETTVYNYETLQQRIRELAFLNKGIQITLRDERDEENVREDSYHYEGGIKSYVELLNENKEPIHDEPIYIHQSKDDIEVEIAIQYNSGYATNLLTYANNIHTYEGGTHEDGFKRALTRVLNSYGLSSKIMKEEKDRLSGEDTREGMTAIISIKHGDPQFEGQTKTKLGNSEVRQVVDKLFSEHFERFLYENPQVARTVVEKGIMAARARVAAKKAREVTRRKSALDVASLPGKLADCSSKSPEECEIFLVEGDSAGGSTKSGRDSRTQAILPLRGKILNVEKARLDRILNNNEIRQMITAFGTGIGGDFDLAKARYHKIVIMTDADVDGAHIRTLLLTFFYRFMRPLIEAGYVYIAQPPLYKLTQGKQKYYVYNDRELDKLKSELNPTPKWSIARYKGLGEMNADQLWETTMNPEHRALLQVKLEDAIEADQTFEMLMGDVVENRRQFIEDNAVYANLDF
Sequence of DNA gyrase subunit B (Staphylococcus aureus, UniProt P0A0K8) (P0A0K8 whole entry): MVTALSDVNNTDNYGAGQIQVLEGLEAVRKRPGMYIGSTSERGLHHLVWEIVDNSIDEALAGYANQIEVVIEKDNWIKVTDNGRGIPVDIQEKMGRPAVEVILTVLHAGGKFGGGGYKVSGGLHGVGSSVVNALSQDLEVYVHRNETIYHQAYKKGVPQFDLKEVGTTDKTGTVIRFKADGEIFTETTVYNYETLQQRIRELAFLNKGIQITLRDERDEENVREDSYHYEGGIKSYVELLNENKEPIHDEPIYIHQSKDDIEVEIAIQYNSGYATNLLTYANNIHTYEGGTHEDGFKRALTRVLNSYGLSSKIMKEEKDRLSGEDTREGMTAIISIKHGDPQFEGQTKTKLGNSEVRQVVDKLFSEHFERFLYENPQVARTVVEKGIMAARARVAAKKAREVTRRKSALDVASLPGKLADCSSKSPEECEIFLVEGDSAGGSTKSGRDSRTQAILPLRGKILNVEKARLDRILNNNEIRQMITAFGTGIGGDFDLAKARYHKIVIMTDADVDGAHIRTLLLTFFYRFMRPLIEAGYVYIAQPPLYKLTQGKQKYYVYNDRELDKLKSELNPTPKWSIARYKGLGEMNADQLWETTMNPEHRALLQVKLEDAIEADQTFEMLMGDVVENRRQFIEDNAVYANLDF

SMILES | inhibition of growth at 50 µM (Escherichia coli [1]) [%] | Activity (Escherichia coli [3]) [%] | inhibition of growth at 50 µM (Pseudomonas aeruginosa) [%] | inhibition of growth at 50 µM (Staphylococcus aureus [6]) [%] | IC50 (DNA gyrase subunit B [9]) [nM] | IC50 [10] [nM] | inhibition of growth at 50 µM (Enterococcus faecalis [11]) [%] | Activity [14] [%] | other results
COC(=O)[C@H](C)NC(=O)c1ccc(NC(=O)c2[nH]c(C)c(Cl)c2Cl)c(OCCN)c1 | 67 | 89 | 35 | 82 | 34 | 3700 | 100 |  | inhibition of growth at 50 µM (Escherichia coli [2]): 47%; MIC90 (Enterococcus faecalis [4]): 25 µM (≈ 11.4 µg/mL); inhibition of growth at 50 µM (Escherichia coli [5]): 100%; MIC90 (Escherichia coli [7]): 25 µM (≈ 11.4 µg/mL); IC50 (DNA gyrase subunit B [8]): 390 nM; MIC90 (Staphylococcus aureus [12]): 50 µM (≈ 22.9 µg/mL)
CC(C)Oc1cc(NC(=O)c2cc(Br)c(Br)[nH]2)ccc1C(=O)NCC(=O)O | 9 |  | -8 | 13 | 400 |  | 14 | 85 | Activity (Staphylococcus aureus [13]): 96%
O=C(O)CNC(=O)c1ccc(NC(=O)c2cc(Br)c(Br)[nH]2)cc1OCc1ccccc1 | 10 | 100 | -2 | 19 | 88 | 39000 | 2 | 79 | 
COc1cc([C@@H]2c3cc4c(cc3[C@@H](O[C@@H]3O[C@@H]5CO[C@@H](C)O[C@H]5[C@H](O)[C@H]3O)[C@H]3COC(=O)[C@H]23)OCO4)cc(OC)c1O [ETOPOSIDE] |  |  |  |  |  |  |  |  | IC50 (HUVEC): 5210 nM
CNc1cc(F)cc2c1[nH]c1nc(Oc3cnc(C)nc3)nc(N3C[C@H]4CCN[C@H]4C3)c12 |  |  |  |  |  |  |  |  | MIC (Staphylococcus aureus [15]): 0.06 µg/mL (≈ 0.138 µM); Ki [16]: < 0.1 nM
